Tests used:
[1] = tested on: Simian immunodeficiency virus; experiment: Antiviral activity against SIV in human CEM cells assessed as inhibition of virus-induced cytopathogenicity; type: functional, organism-based, CCRF-CEM; conditions: ccrf-cem
Summary of the method: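 SIV syncytium assay in CEM174 cells (2 × 10⁵ cells/ml) infected with 100 TCID₅₀ SIV per well alongside serial compound dilutions. Cultures were kept 5 days at 37 °C in humidified 5% CO₂, then giant-cell formation was scored microscopically. EC₅₀ is the concentration protecting cells from SIV cytopathogenicity by 50%.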

[2] = tested on: Simian immunodeficiency virus; experiment: Antiviral activity against SIV in human CEM cells assessed as inhibition of virus-induced cytopathogenicity at 10 uM; type: functional, CCRF-CEM; design: scale not given: the % may be the effect or the level left

EC50 [1]: Not Active
SMILES: C/C=C/C[C@@H](C)[C@@H](O)[C@H]1C(=O)N[C@@H](CC)C(=O)N(C)CC(=O)N(C)[C@@H](CC(C)C)C(=O)N[C@@H](C(C)C)C(=O)N(C)[C@@H](CC(C)C)C(=O)N[C@@H](C)C(=O)N[C@H](C)C(=O)N(C)[C@@H](CC(C)C)C(=O)N(C)[C@@H](CC(C)C)C(=O)N(C)[C@@H](C(C)C)C(=O)N1C [CYCLOSPORINE]
Activity [2]: <10%

— ChEMBL document CHEMBL1153444, “Discovery of dual inhibitors targeting both HIV-1 capsid and human cyclophilin A to inhibit the assembly and uncoating of the viral capsid” (Bioorg Med Chem, 2009)
